Measurements pooled from the literature.
Compare with care: the assays were run in different laboratories.
Read-out: binding

SMILES	target	method	Kd [nM]
Cc1cc(Nc2cc3ncccc3c(N[C@@H]3C[C@H]4CC[C@@H](C3)N4CCC#N)n2)n[nH]1	Mitogen-activated protein kinase kinase kinase 3 (MAP3K3, Homo sapiens, UniProt Q99759)	competition with immobilised ligand	100
NC(=O)C1=CN([C@@H]2O[C@H](COP(=O)(O)OP(=O)(O)OC[C@H]3O[C@@H](n4cnc5c(N)ncnc54)[C@H](OP(=O)(O)O)[C@@H]3O)[C@@H](O)[C@H]2O)C=CC1	ZMO1885 (Zymomonas mobilis, UniProt Q5NLA1, D294W/Y343W)	–	53000
Nc1ncnc2c1ncn2[C@@H]1O[C@H](COP(=O)(O)O)[C@@H](O)[C@H]1O	Adenylosuccinate lyase (ADSL, Homo sapiens, UniProt P30566)	ITC	54000
CCC(=O)N1CCC(C(=O)N(C)CC(=O)N2CCN(c3nc(-c4cnc(N)nc4C(F)F)nc(N4CCOCC4)n3)CC2)CC1	Phosphatidylinositol 4-phosphate 3-kinase C2 domain-containing subunit beta (PIK3C2B, Homo sapiens, UniProt O00750)	competition with immobilised ligand	365
Cc1cnc(-c2ccc(-c3ccc(NC(=O)Nc4c(F)cc(F)cc4F)cc3F)c3c2C(=O)NC3)[nH]1	Aurora kinase B (AURKB, Homo sapiens, UniProt Q96GD4)	competition with immobilised ligand	3.1
CCCCCC(C)=O	Or85b (Drosophila melanogaster, UniProt Q9VHQ7)	MST	~800
CCCC[C@@H]1NC(=O)[C@H](Cc2ccc(O)cc2)NC(=O)[C@@H]2CCCN2C(=O)[C@H](CC(=O)O)NC(=O)[C@H](C)NC(=O)[C@H](Cc2ccccc2)NC(=O)[C@@H]2CSCCC(=O)N3CN(CN(C3)C(=O)CCSC[C@@H](C(=O)N[C@@H](C)C(N)=O)NC1=O)C(=O)CCSC[C@H](NC(C)=O)C(=O)N[C@@H](CC(C)(C)C)C(=O)N1CCC[C@H]1C(=O)N[C@@H](CCC(=O)O)C(=O)N[C@H](CCCCNC(=O)CCc1cn(CCOCCOCCOCCOCCOCCC(=O)N[C@H]3CSCCC(=O)N4CN5CN(C4)C(=O)CCSC[C@H](NC(=O)[C@@H](CC(=O)O)NC(=O)[C@H](Cc4cccc6ccccc46)NC(=O)[C@@H]4CCCN4C3=O)C(=O)N[C@@H](CCSC)C(=O)N[C@@H](CCCCNC(=N)N)C(=O)N[C@@H](CC(=O)O)C(=O)N[C@@H](Cc3c[nH]c4ccccc34)C(=O)N[C@@H](CO)C(=O)N[C@@H]([C@@H](C)O)C(=O)N3CCC[C@H]3C(=O)N3C[C@H](O)C[C@H]3C(=O)N[C@@H](Cc3c[nH]c4ccccc34)C(=O)N[C@H](C(N)=O)CSCCC5=O)nn1)C(=O)N1CCC[C@H]1C(=O)N[C@@H](Cc1ccc(O)cc1)C(=O)N2	Nectin-4 (Homo sapiens, UniProt Q96NY8)	SPR	1.8
Nc1ccn([C@@H]2O[C@H](CO)[C@@H](O)[C@H]2O)c(=O)n1	UCK1 (Homo sapiens, UniProt Q9HA47)	fluorescence	15.9
